Our source for the Activity values is ChEMBL document CHEMBL4334489, “Asperpyridone A: An Unusual Pyridone Alkaloid Exerts Hypoglycemic Activity through the Insulin Signaling Pathway” (J Nat Prod, 2019).

Data set [1] relates to HepG2. In words: Effect on 2-NBDG uptake in insulin-resistant human HepG2 cells at 50 uM pretreated with insulin for 24 hrs followed by compound addition incubated for 24 hrs and subsequent 2-NBDG measured after 30 mins by propidium iodide staining based flow cytometry analysis (reference value: 65.4 %). The format is functional. Background: Flow cytometry measures light scatter and fluorescence of single cells or particles in a stream.

Data set [2] deals with HepG2. Nature of the data set: Effect on 2-NBDG uptake in insulin-resistant human HepG2 cells at 500 uM pretreated with insulin for 24 hrs followed by compound addition incubated for 24 hrs and subsequent 2-NBDG measured after 30 mins by propidium iodide staining based flow cytometry analysis (reference value: 65.4 %). The format is functional.
The subject of data set [3] is HepG2. In words: Effect on 2-NBDG uptake in insulin-resistant human HepG2 cells at 750 uM pretreated with insulin for 24 hrs followed by compound addition incubated for 24 hrs and subsequent 2-NBDG measured after 30 mins by propidium iodide staining based flow cytometry analysis (reference value: 65.4 %). The format is functional.
The subject of data set [4] is HepG2. In words: Effect on 2-NBDG uptake in insulin-resistant human HepG2 cells at 1000 uM pretreated with insulin for 24 hrs followed by compound addition incubated for 24 hrs and subsequent 2-NBDG measured after 30 mins by propidium iodide staining based flow cytometry analysis analysis (reference value: 65.4 %). It is filed as functional.
The test system of data set [5] is HepG2. In words: Cytotoxicity against human HepG2 cells. It is filed as cell-based.
Data set [6] has as its system ASPC1. In words: Cytotoxicity against human AsPC1 cells. It is filed as cell-based.
The test system of data set [7] is HepG2. In words: Antidiabetic activity in human HepG2 cells assessed as increase in glucose consumption at 50 uM by glucose oxidase method. It is filed as functional, cell-based. Summed up:
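HepG2 cells grown in DMEM with 10% FBS and 1% penicillin/streptomycin at 37 °C under 5% CO2. Cells were treated with 50 μM test compound or 0.1% DMSO vehicle. Glucose remaining in the culture supernatant was measured with a glucose oxidase–peroxidase kit.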

In data set [8] the test system is BXPC-3. Nature of the data set: Cytotoxicity against human BxPC3 cells. The format is cell-based.
In data set [9] the test system is Panc02. In words: Cytotoxicity against mouse Panc02 cells. The format is cell-based.
For data set [10], the system named is CT26. In words: Cytotoxicity against mouse CT26 cells. It is filed as cell-based.
Data set [11] relates to HepG2. Nature of the data set: Effect on 2-NBDG uptake in insulin-resistant human HepG2 cells at 0.2 uM pretreated with insulin for 24 hrs followed by compound addition incubated for 24 hrs and subsequent 2-NBDG measured after 30 mins by propidium iodide staining based flow cytometry analysis (reference value: 33.4 %). It is filed as functional.
The subject of data set [12] is HepG2. In words: Effect on 2-NBDG uptake in insulin-resistant human HepG2 cells at 1 uM pretreated with insulin for 24 hrs followed by compound addition incubated for 24 hrs and subsequent 2-NBDG measured after 30 mins by propidium iodide staining based flow cytometry analysis (reference value: 33.4 %). The format is functional.
Data set [13] deals with HepG2. Nature of the data set: Effect on 2-NBDG uptake in insulin-resistant human HepG2 cells at 10 uM pretreated with insulin for 24 hrs followed by compound addition incubated for 24 hrs and subsequent 2-NBDG measured after 30 mins by propidium iodide staining based flow cytometry analysis (reference value: 33.4 %). It is filed as functional.
In data set [14] the test system is HepG2. Nature of the data set: Effect on 2-NBDG uptake in insulin-resistant human HepG2 cells at 25 uM pretreated with insulin for 24 hrs followed by compound addition incubated for 24 hrs and subsequent 2-NBDG measured after 30 mins by propidium iodide staining based flow cytometry analysis (reference value: 33.4 %). The format is functional.
For data set [15], the system named is HepG2. In words: Increase in PCK2 gene expression in insulin-resistant human HepG2 cells at 10 uM using SYBR-green based qRT-PCR analysis. The format is functional, cell-based.
In data set [16] the test system is HepG2. Nature of the data set: Increase in FGF21 gene expression in insulin-resistant human HepG2 cells using SYBR-green based qRT-PCR analysis. The format is functional, cell-based. Summed up:
(§1)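 HepG2 cells were made insulin-resistant with 0.1 units/mL insulin in serum-free DMEM for 24 h, then treated with compound at several doses (5–25 μM range) against a 1% DMSO vehicle control. Transcript levels of the target genes were quantified by qRT-PCR.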
For orientation: Real-time PCR tracks product formation cycle by cycle.

Data set [17] deals with HepG2. Nature of the data set: Increase in FGF21 gene expression in insulin-resistant human HepG2 cells at 10 uM using SYBR-green based qRT-PCR analysis. The format is functional, cell-based. The procedure, abridged:
as §1

The source made the active and inactive calls. The rule behind the calls is not given here.

For `CN(C)C(=N)NC(=N)N` [METFORMIN], the Activity in [1] is 31.9%; in data set [2], 42.5%; in [3] it was 46.1%; in data set [4], 45.6%.

Turning to `COn1ccc2c(c1=O)[C@H]1[C@@H](C[C@H](C)C[C@@H]1C)[C@H](C)O2`, the Activity result was “Non-Toxic” in [5]; “Non-Toxic” in [6]; “Non-Toxic” in [8]; “Non-Toxic” in data set [9]; “Non-Toxic” in data set [10]; 45.1% in data set [11]. Moreover, the Activity in data set [12] was 47.5%; in data set [13], 53.6%; in [14], 46.9%; in [16] it was “Dose-dependent effect”. Besides, the result in [7], in data set [15] and in data set [17] was Active.
